Screens deposited in PubChem BioAssay by The Scripps Research Institute Molecular Screening Center.
An excerpt weighted towards active compounds, which were near 3.1% of everything screened.
OX1R antag-1: OX1R (HCRTR1) antagonists, primary screen, fluorescence, CHO/OX1R cells, Fluo-8 calcium, orexin A; Orexin/Hypocretin receptor type 1 (Homo sapiens), O43613; Fluo-8 calcium fluorescence; inhibition, % at 5 µM; 330,000 compounds, 0.43% hits; AID 434989, 2010;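 active = inhibition above its plate's threshold, mean inhibition of all tested compounds on the plate plus 3 SD, cut at about 37% in these data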;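 note: 0% = orexin A challenge wells and 100% = SB-334867-A antagonist wells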
Target sequence (O43613 whole entry, looked up): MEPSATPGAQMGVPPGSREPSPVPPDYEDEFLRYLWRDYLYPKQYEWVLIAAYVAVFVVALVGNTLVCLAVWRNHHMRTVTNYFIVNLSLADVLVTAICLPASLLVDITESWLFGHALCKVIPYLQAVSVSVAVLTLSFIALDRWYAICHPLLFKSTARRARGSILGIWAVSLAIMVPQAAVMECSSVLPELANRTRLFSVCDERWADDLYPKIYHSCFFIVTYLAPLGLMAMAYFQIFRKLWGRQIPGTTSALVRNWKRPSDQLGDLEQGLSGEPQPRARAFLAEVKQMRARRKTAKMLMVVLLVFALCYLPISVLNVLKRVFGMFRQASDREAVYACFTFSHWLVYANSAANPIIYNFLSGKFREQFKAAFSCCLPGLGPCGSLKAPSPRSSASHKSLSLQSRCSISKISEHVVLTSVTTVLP
OX1R antag-2: antagonists of human orexin 1 receptor (OX1R); inhibition, % at 6.6 µM; 330,000 compounds, 1.8% hits; OX1R-expressing cells, FRET antagonist read-out; Orexin/Hypocretin receptor type 1 (Homo sapiens), O43613; AID 485270, 2010; in the data active = inhibition mostly above about 38%, no sharp cut-off; inactive = mostly below about 40%;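 note: 0% = agonist challenge alone and 100% = reference antagonist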
GalR3 antagonist: GalR3 antagonists in HEK293 cells, primary screen, cell-based, fluorescence readout. 360,000 compounds, 0.44% hits. HEK293 GalR3-CNG cAMP membrane potential fluorescence; galR3 body fused to GalR1 C-terminus. AID 651719, 2012. Galanin receptor type 3 (Homo sapiens), O60755. inhibition, % at 3 µM;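 active = inhibition above the screen-wide average plus 3 SD, cut at about 13% in these data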;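 note: forskolin and galanin both at EC90 stimulate the cells; cAMP rise reported by CNG channel membrane potential dye signal; 0% = forskolin plus galanin with DMSO and 100% = forskolin alone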
GPR7 antag: GPR7 receptor antagonists, primary screen, cell-based, fluorescence, single concentration. inhibition, % at 4.4 µM. 290,000 compounds, 1.1% hits. GPR7-expressing cells, fluorescence antagonist assay; in the data active = inhibition above about 16%, passing the limit was not always enough;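 note: cells stimulated with the agonist NPW; 0% = agonist with vehicle and 100% = vehicle without agonist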
CHO parental Ca: ATP-evoked calcium signal inhibitors, parental CHO, primary screen, counter-screen for OX1R antagonist project, cell-based, fluorescence, Fluo-8 calcium dye | parental CHO-K1, ATP-induced calcium, Fluo-8 fluorescence | inhibition, % at 5.6 µM | 330,000 compounds, 0.63% hits | AID 463079, 2010;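 active = inhibition above that plate's mean sample inhibition plus 3 SD, cut at about 26% in these data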;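 note: 0% = ATP-challenged DMSO wells and 100% = DMSO wells without ATP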
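Material – parental CHO cells · Reagent – ATP stimulus · Compound – single nominal dose of 5.6 µM per compound · Detection – Fluo-8 fluorescence · Read-out basis – percent inhibition of calcium signal · Controls – ATP-challenged DMSO wells low, unchallenged DMSO wells high · Repeats – no replicates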
GalR3 conf: GalR3 antagonist hit confirmation, cell-based, fluorescence, triplicate. inhibition, % at 3 µM. 1,600 compounds, 59% hits. HEK293 GalR3 CNG cAMP biosensor, membrane potential fluorescence; galR3 fused to GalR1 carboxy tail; challenged with forskolin and galanin at EC90. AID 652245, 2013. shares compounds with GalR3 antagonist;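 active = inhibition above the primary screen's cutoff, the mean inhibition of all screened compounds plus 3 SD, cut at about 13% in these data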;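 note: 0% = forskolin plus galanin and 100% = forskolin alone with DMSO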
HEK-CNG parental: nonspecific cAMP agonists in parental HEK-CNG cells, counter-screen for GalR3 antagonist project, cell-based, fluorescence, high throughput. shares compounds with GalR3 antagonist. HEK293-CNG parental cells, cAMP membrane potential fluorescence; normalised: DMSO wells 0%, forskolin wells 100%. activation, % at 3 µM. 1,600 compounds, 10% hits. AID 652268, 2013; in the data active = activation above about 1.3%
Starred values were filed as active, the others as inactive; . = no result shown.

SMILES	OX1R antag-1	OX1R antag-2	GalR3 antagonist	GPR7 antag	CHO parental Ca	GalR3 conf	HEK-CNG parental
O=C1CCCc2c1nc(-c1ccc(F)cc1)n2O	-8.5	6.0	-1.2	-3.1	-16.9	.	.
O=C(Nc1ccccc1)/C(=C/c1ccccc1)NC(=O)c1ccco1	-15.6	21.4	-6.3	2.7	-16.1	.	.
COc1ccc(C2Nc3ccccc3C(=O)N2Cc2ccco2)cc1CN1C(=O)c2ccccc2C1=O (centres undefined)	-8.7	21.5	-3.9	9.8	-3.5	.	.
Fc1cccc(Cl)c1Cn1nnc2c(NCc3ccncc3)ncnc21	-18.9	8.6	7.8	-3.1	7.5	.	.
COc1ccc(S(=O)(=O)NCc2ccccn2)cc1	-12.0	9.6	14.6*	3.2	-9.0	19.8*	0.2
COc1ccc(CNC(=O)c2cc3ccccc3oc2=O)cc1	-21.7	8.2	-3.6	4.9	-20.1	.	.
Cc1nnsc1C(=O)NC1CCCc2c1cnn2-c1ccc(C(C)(C)C)cc1 (centres undefined)	12.2	27.7	108.2*	14.6	41.0*	110.8*	0.1
CCOC(=O)c1c(C)[nH]c(C(=O)COC(=O)[C@H](C)NC(=O)c2ccccc2Cl)c1C	1.5	22.7	17.9*	-7.6	-23.0	14.1*	0.1
Cc1cc(=O)[nH]c2ccc(S(=O)(=O)NCc3ccccc3)cc12	-12.5	4.6	57.0*	-13.1	10.1	27.0*	-0.1
COc1ccc(/C=C/C(=O)Nc2ccccc2Cl)cc1S(=O)(=O)N1CCOCC1	-14.8	24.6	15.4*	-4.8	-21.4	-4.2	0.0
CCCN(CC(=O)Nc1ccccc1OC)C(=O)c1ccc(S(=O)(=O)Nc2ccccc2OC)cc1	.	.	-5.8	.	.	.	.
O=C(CSc1nnc(-c2ccc(F)cc2)c2ccccc12)NCC1CCCO1 (centres undefined)	-25.4	40.6	-5.7	-5.7	-31.6	.	.
CN1CCN(C(=O)C(=O)c2cn(CC(=O)N3CCOCC3)c3ccccc23)CC1	.	.	-6.0	.	.	.	.
Cc1nc2ccccc2cc1OCc1ccc(Cl)cc1	0.4	40.9*	93.7*	13.7	50.0*	94.4*	1.1
Cc1nn(C)cc1S(=O)(=O)NCc1ccccc1Cl	-4.2	21.5	-2.4	-9.3	-5.9	.	.
N#Cc1cccnc1N1CCN(C(=O)c2cccc3c2C(=O)c2ccc(Cl)cc2S3(=O)=O)CC1	-18.8	33.6*	23.3*	.	-24.3	29.8*	0.2
Cc1cc(OCc2cn(CC(=O)c3ccc(O)cc3)nn2)ccc1[N+](=O)[O-]	.	.	-4.0	.	.	.	.
Cn1cc(Cc2ccc(C(=O)N3CCOCC3)cn2)c2ccccc21	.	.	2.9	.	.	.	.
CCOc1c(Br)cc(CNc2ccc3c(c2)OCCO3)cc1OC	-8.5	5.4	-1.4	4.9	-11.9	.	.
CCCCN(C)CCn1c(=S)[nH]c2ncccc2c1=O	-4.2	17.1	40.3*	-2.2	-5.6	3.6	0.1
COc1cccc(C2=NOC(C(=O)NCC3CCCO3)C2)c1 (centres undefined)	-11.3	-1.0	35.1*	8.0	-10.5	7.5	-0.1
CCC(C)c1ccc(NC(=O)COC(=O)c2nc3nccc(C)n3n2)cc1 (centres undefined)	-7.1	33.4	14.6*	-5.9	6.2	13.7*	0.2
CCn1nc(C)c(CNC(=O)c2ccc(OC3CCN(Cc4ccccn4)CC3)cc2)c1C	.	.	97.2*	2.2	.	103.2*	-0.4
